ChEMBL document CHEMBL3779813, “Design, synthesis, topoisomerase I & II inhibitory activity, antiproliferative activity, and structure-activity relationship study of pyrazoline derivatives: An ATP-competitive human topoisomerase IIα catalytic inhibitor” (Bioorg Med Chem, 2016)
pIC50: −log10 of the molar value. Counter-ions that a name gives are not always drawn. The source made the active and inactive calls. The rule behind the calls is not given here.

Assays:
[1] = Antiproliferative activity against human HCT15 cells after 72 hrs by CCK8 assay; assay type: functional, cell-based; conditions: HCT-15, 72 h
Outline: (§1)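 Cells grown in RPMI 1640 with 10% FBS and 1% penicillin, 37 °C, 5% CO2. Seeded at 10^4 cells/well, 24 h at 37 °C, then compound for 72 h. CCK-8 (mitochondrial dehydrogenase) added, 4 h at 37 °C, absorbance read at 450 nm; IC50 derived. Compound stocks 20 mM in DMSO.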

[2] = Antiproliferative activity against human BT474 cells after 72 hrs by CCK8 assay; assay type: functional, cell-based; conditions: BT-474, 72 h; outline: as §1
T47D = assay: Antiproliferative activity against human T47D cells after 72 hrs by CCK8 assay; assay type: functional, cell-based; outline: as §1
[3] = molecular target: T1, DNA topoisomerase 1 (Homo sapiens) (UniProt P11387); assay: Inhibition of human recombinant topoisomerase 1 assessed as relaxation of supercoiled plasmid DNA pBR322 at 100 uM after 30 mins by ethidium bromide staining based agarose gel electrophoresis
T1 sequence (whole entry): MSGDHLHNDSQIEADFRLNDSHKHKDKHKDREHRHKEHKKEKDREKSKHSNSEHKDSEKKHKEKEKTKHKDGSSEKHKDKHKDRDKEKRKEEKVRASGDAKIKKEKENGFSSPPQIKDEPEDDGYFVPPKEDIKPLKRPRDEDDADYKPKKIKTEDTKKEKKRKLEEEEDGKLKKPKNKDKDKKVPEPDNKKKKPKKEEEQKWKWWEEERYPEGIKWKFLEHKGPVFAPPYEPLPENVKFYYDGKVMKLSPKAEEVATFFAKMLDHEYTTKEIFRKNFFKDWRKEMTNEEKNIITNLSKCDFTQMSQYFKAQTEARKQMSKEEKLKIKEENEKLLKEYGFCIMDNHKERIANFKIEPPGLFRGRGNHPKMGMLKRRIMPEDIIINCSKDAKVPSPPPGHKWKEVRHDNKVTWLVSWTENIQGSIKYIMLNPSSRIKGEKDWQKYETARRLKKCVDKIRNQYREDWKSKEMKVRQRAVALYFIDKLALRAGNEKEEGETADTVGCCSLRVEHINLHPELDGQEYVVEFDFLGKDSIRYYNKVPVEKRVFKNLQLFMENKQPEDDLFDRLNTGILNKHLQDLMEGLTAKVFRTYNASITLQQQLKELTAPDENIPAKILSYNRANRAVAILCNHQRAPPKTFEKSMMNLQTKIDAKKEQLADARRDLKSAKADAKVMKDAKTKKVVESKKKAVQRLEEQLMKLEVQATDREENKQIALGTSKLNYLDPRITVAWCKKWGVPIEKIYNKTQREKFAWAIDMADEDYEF
Outline: (§2)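 Recombinant human topo I (1 unit) with 100 ng supercoiled pBR322, 30 min at 37 °C in 10 mM Tris-HCl pH 7.9, 150 mM NaCl, 0.1% BSA, 1 mM spermidine, 5% glycerol. Stopped with sarcosyl buffer; 0.8% agarose, 60 V 1 h in TAE, ethidium bromide stain 30 min, UV densitometry of relaxation as % inhibition.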

[4] = molecular target: DNA topoisomerase 2-alpha (Homo sapiens) (UniProt P11388); assay: Inhibition of human recombinant topoisomerase 2alpha assessed as relaxation of supercoiled plasmid DNA pBR322 at 100 uM after 30 mins by ethidium bromide staining based agarose gel electrophoresis
Outline: (§3)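 Human topo IIα (1 unit) and 100 ng supercoiled pBR322 incubated 30 min at 37 °C in 10 mM Tris-HCl pH 7.9, 50 mM NaCl, 5 mM MgCl2, 1 mM EDTA, 1 mM ATP, 15 µg/mL BSA. Stopped with 7 mM EDTA; 0.8% agarose in TAE, ethidium bromide stain, UV quantitation as % relaxation inhibition.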

[5] = molecular target: DNA topoisomerase 2-alpha (Homo sapiens) (UniProt P11388); assay: Inhibition of human recombinant topoisomerase 2alpha assessed as relaxation of supercoiled plasmid DNA pBR322 at 20 uM after 30 mins by ethidium bromide staining based agarose gel electrophoresis; outline: as §3
[6] = molecular target: DNA topoisomerase 2-alpha (Homo sapiens) (UniProt P11388); assay: Inhibition of human recombinant topoisomerase 2alpha using supercoiled pUC18 as substrate assessed as hydrolysis of ATP preincubated for 30 mins followed by ATP addition measured after 30 mins by malachite green phosphate based ELISA microplate reader analysis
[7] = molecular target: DNA topoisomerase 2-alpha (Homo sapiens) (UniProt P11388); assay: Competitive inhibition of human recombinant topoisomerase 2alpha at 5 to 250 uM using supercoiled plasmid pBR322 as substrate after 30 mins by ethidium bromide staining based agarose gel electrophoresis in presence of ATP
[8] = molecular target: DNA topoisomerase 2-alpha (Homo sapiens) (UniProt P11388); assay: Activity at human recombinant topoisomerase 2alpha using supercoiled plasmid pBR322 as substrate assessed as stabilization of enzyme-DNA cleavage upto 300 uM after 20 mins by ethidium bromide staining based agarose gel electrophoresis
Outline: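 Cleavage complex: 125 ng supercoiled pBR322 preincubated 10 min with 3 units human topo IIα, then compound added, 20 min at 37 °C in 10 µL. Stopped with SDS, proteinase K digestion 30 min at 45 °C, heated 2 min at 70 °C. Run on 0.8% agarose with 0.5 µg/mL ethidium bromide in TAE; linear DNA band quantified by UV imaging.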

HCT-15 [9] = assay: Inhibition of human recombinant topoisomerase mediated DNA relaxation in human HCT15 nuclear lysate at 50 uM preincubated for 24 hrs followed by addition of pBR322 plasmid measured after 30 mins by ethidium bromide staining based agarose gel electrophoresis
Outline: (§4)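 HCT15 cells treated 24 h with compound, harvested, nuclear lysates prepared and protein measured by Bradford. 100 µg nuclear protein plus 100 ng pBR322 in buffer with Tris-Cl pH 7.5, MgCl2, ATP, EDTA, DTT, KCl, BSA, 30 min at 37 °C. Analyzed on 0.9% agarose with ethidium bromide; lysate-free plasmid control.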

HCT-15 [10] = assay: Inhibition of human recombinant topoisomerase mediated DNA relaxation in human HCT15 nuclear lysate at 100 uM preincubated for 24 hrs followed by addition of pBR322 plasmid measured after 30 mins by ethidium bromide staining based agarose gel electrophoresis; outline: as §4
[11] = molecular target: T1, DNA topoisomerase 1 (Homo sapiens); assay: Inhibition of human recombinant topoisomerase 1 assessed as relaxation of supercoiled plasmid DNA pBR322 at 20 uM after 30 mins by ethidium bromide staining based agarose gel electrophoresis; outline: as §2
[12] = molecular target: DNA topoisomerase 2-alpha (Homo sapiens) (UniProt P11388); conditions: 100 uM

DNA topoisomerase 2-alpha (Homo sapiens), sequence (P11388 whole entry): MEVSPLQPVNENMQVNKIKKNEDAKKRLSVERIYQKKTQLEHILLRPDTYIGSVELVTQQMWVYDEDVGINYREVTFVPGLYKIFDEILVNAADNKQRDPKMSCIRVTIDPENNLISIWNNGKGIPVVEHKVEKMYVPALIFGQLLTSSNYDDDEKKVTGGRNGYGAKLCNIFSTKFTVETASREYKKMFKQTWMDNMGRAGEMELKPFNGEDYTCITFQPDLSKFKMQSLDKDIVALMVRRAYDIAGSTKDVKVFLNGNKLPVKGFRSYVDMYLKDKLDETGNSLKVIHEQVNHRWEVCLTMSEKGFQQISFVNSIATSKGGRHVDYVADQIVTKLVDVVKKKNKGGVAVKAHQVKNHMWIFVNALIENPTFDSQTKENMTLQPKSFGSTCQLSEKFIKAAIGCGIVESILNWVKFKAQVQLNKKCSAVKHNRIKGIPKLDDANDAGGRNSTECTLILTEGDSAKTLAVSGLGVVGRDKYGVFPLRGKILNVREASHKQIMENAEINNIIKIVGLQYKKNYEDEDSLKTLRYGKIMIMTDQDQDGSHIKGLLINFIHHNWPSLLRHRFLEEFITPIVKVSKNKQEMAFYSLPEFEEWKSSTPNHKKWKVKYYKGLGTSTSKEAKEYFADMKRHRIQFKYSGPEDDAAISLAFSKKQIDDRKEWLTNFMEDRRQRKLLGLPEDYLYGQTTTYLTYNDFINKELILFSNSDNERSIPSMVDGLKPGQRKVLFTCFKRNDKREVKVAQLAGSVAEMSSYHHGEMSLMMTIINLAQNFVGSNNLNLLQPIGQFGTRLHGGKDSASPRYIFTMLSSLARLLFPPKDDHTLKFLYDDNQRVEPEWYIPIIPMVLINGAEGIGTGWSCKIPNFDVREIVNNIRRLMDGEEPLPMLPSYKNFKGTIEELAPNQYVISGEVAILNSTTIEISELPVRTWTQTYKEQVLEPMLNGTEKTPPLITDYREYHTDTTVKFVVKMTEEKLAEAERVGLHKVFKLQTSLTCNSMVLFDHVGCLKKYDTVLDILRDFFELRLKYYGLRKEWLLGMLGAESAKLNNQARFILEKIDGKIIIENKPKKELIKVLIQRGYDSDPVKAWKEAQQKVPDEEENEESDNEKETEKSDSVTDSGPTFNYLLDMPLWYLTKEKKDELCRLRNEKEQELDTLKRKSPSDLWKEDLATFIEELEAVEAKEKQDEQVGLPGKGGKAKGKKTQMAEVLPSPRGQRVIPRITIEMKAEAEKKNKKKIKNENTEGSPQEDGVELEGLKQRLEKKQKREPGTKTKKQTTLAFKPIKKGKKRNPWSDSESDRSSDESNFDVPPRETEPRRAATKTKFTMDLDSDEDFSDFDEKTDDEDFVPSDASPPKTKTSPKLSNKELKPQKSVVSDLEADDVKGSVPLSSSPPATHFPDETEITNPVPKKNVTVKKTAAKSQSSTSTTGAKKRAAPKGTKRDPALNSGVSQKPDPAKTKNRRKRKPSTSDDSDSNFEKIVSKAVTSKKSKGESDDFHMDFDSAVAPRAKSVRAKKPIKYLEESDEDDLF

CC[C@@]1(O)C(=O)OCc2c1cc1n(c2=O)Cc2cc3ccccc3nc2-1 [CAMPTOTHECIN]
pIC50 [1]: 5.15 | pIC50 [2]: 5.15 | pIC50 (T47D): 5.39

COc1ccccc1C1=NN(C(=O)c2ccncc2)C(c2ccc([N+](=O)[O-])cc2)C1 (configuration not stated)
inhibition [3]: 0% | inhibition [4]: 92.8% | inhibition [5]: 0% | pIC50 [1]: 5.59 | pIC50 [2]: 5.14 | pIC50 (T47D): < 4.30

COc1ccc(C2CC(c3ccccc3)=NN2C(=O)c2ccco2)cc1 (configuration not stated)
inhibition [3]: 0% | inhibition [4]: 91.6% | inhibition [5]: 0% | pIC50 [1]: 5.41 | pIC50 [2]: < 4.30 | pIC50 (T47D): 4.56

COc1ccc(C2CC(c3ccc(Cl)cc3)=NN2C(=O)c2nc3ccccc3s2)cc1 (configuration not stated)
inhibition [3]: 0% | inhibition [4]: 89.7% | inhibition [5]: 0% | pIC50 [1]: 5.39 | pIC50 [2]: 5.14 | pIC50 (T47D): 5.18 | inhibition [6]: Dose-dependent effect | inhibition [7]: Active | Activity [8]: inactive | inhibition (HCT-15 [9]): 78% | inhibition (HCT-15 [10]): 85.4%

COc1ccccc1C1=NN(C(=O)c2ccc([N+](=O)[O-])o2)C(c2ccc([N+](=O)[O-])cc2)C1 (configuration not stated)
inhibition [3]: 0% | inhibition [4]: 92.6% | inhibition [5]: 2.9% | pIC50 [1]: < 4.30 | pIC50 [2]: < 4.30 | pIC50 (T47D): < 4.30

COc1cccc2c1C(=O)c1c(O)c3c(c(O)c1C2=O)C[C@@](O)(C(=O)CO)C[C@@H]3O[C@H]1C[C@H](N)[C@H](O)[C@H](C)O1 [DOXORUBICIN HYDROCHLORIDE]
pIC50 [1]: 4.64 | pIC50 [2]: 5.49

O=C(c1ccco1)N1N=C(c2ccc(Cl)cc2)CC1c1ccco1 (configuration not stated)
inhibition [3]: 96.8% | inhibition [11]: 4% | inhibition [4]: 93.1% | inhibition [5]: 1.3% | pIC50 [1]: < 4.30 | pIC50 [2]: < 4.30 | pIC50 (T47D): < 4.30

COc1ccc(C2CC(c3ccccc3)=NN2C(=O)c2nc3ccccc3s2)cc1 (configuration not stated)
inhibition [3]: 0% | inhibition [4]: 91.2% | inhibition [5]: 0% | pIC50 [1]: 5.72 | pIC50 [2]: 5.20 | pIC50 (T47D): < 4.30

COc1cc([C@@H]2c3cc4c(cc3[C@@H](O[C@@H]3O[C@@H]5CO[C@@H](C)O[C@H]5[C@H](O)[C@H]3O)[C@H]3COC(=O)[C@H]23)OCO4)cc(OC)c1O [ETOPOSIDE]
inhibition [4]: 95.9% | pIC50 [1]: 5.16 | pIC50 [2]: 5.18 | pIC50 (T47D): 5.19 | inhibition [6]: Dose-dependent effect | inhibition (HCT-15 [9]): 36% | inhibition [12]: inactive

COc1ccc(C2=NN(C(=O)c3ccco3)C(c3ccco3)C2)cc1 (configuration not stated)
inhibition [3]: 0% | inhibition [4]: 94.1% | inhibition [5]: 0% | pIC50 [1]: 5.37 | pIC50 [2]: < 4.30 | pIC50 (T47D): 5.12

COc1ccc(C2CC(c3ccccc3)=NN2C(=O)c2ccncc2)cc1 (configuration not stated)
inhibition [3]: 0% | inhibition [4]: 92.5% | inhibition [5]: 0% | pIC50 [1]: 4.98 | pIC50 [2]: < 4.30 | pIC50 (T47D): < 4.30

O=C(c1ccncc1)N1N=C(c2ccc(Cl)cc2)CC1c1ccco1 (configuration not stated)
inhibition [3]: 0% | inhibition [4]: 76% | inhibition [5]: 0% | pIC50 [1]: 5.51 | pIC50 [2]: 5.19 | pIC50 (T47D): 5.10
